Assay results: PubChem BioAssay AID504383 (The Scripps Research Institute Molecular Screening Center, 2011)
The campaign covered roughly 2,500 compounds. About 1,200 (48%) were called active. So high a share suggests a set chosen from earlier hits. This is one part of the list. A number with no mark means an inactive call.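 Rule for the calls: active = mean activation above the low control average plus 3 SD, as set in the primary screen (cut at about 12% in these data); inactive = the rest.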

What follows are compounds tested against Troponin I, cardiac muscle (Homo sapiens) + Troponin T, cardiac muscle (Homo sapiens) + Troponin C, slow skeletal and cardiac muscles (Homo sapiens) (UniProt P19429+P45379+P63316) (assay: calcium sensitizers of cardiac thin filaments – biochemical, IANBD-TnC fluorescence, triplicate, confirmation (AID 504383;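 note: 0% = DMSO at 0.472 mM calcium and 100% = DMSO at 2.9 mM calcium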)). Conditions: IANBD-labeled cardiac RTF, Ca2+ sensitivity fluorescence; at 7.2 µM; stronger effect = higher value; scaled from EC20 to saturating calcium; tested at EC20 calcium, 0.472 mM.
Outline: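 Material: labelled regulated thin filaments; Reagent: 0.472 mM calcium; Incubation: 15 min compound incubation with filaments at 25 °C; Detection: filament fluorescence intensity; Evaluation: fluorescence increase normalised to calcium controls; Benchmarks: low control EC20 calcium, high control EC100 calcium.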

Structure (SMILES) | activation
Cn1nccc1NC(=O)Nc1cccc(Cl)c1Cl | 51.6% (active)
COc1ccccc1N=Cc1c(C)c(C#N)c2[nH]c3ccccc3n2c1=O | 1.91%
CN1CCC/C1=C/C=C1\SC(=S)NC1=O | 4.23%
CCNC(=O)COc1ccc(-c2ccccc2)cc1 | 4.33%
CC(C)CC1C(C#N)=C(N)SC(N)=C1C#N | 4.27%
Cc1ccc(NC(=O)CSc2nnc(-c3cccnc3)s2)cc1 | 678% (active)
COc1cc(/C=C(\C#N)c2nc3ccccc3o2)ccc1O | 3.75%
CCOC(=O)CSc1nc2c(c(=O)n(C)c(=O)n2C)n1Cc1ccccc1F | 1280% (active)
Cc1ccc(N=Cc2sc(O)c3ccccc23)c(C)c1 | 7.52%
NC(=O)CC[C@@H]1NC(=O)[C@H](Cc2ccc(O)cc2)NC(=O)c2cc([N+](=O)[O-])cc(F)c2OCC[C@@H](C(N)=O)NC1=O | 0.64%
CCN(CC)CCCNC(=O)CCn1nc(-c2ccc(Cl)cc2)ccc1=O | 7.9%
CC(C)c1ccc(OCC(=O)NC(Cc2c[nH]c3ccccc23)C(=O)O)cc1 (centres undefined) | 4.54%
COC(=O)c1c(-c2ccc(OC)c(OC)c2)csc1N | 13% (active)
CC(C)(C)c1ccc(-c2n[nH]c(=S)n2CC2CCCO2)cc1 (centres undefined) | 101% (active)
COC(=O)c1ccc(NC(=O)c2cccc(OC)c2)cc1 | 14.2% (active)
O=C1c2ccccc2C(=O)N1c1ccc(Cc2ccncc2)cc1 | 18.1% (active)
COC(=O)CCCCCN1C(=O)/C(=C\c2ccncc2)SC1=S | 4.31%
COc1ccc(C(=O)/C=C/c2cn(CC(O)CN3CCOCC3)c3ccccc23)cc1 (centres undefined) | 21.6% (active)
c1ccc(-c2cn3nc4c(nc3n2)CCCC4)cc1 | 48.2% (active)
COc1ccc(OC)c(/C=N/N=C(\N)c2nonc2N)c1 | 18.5% (active)
COc1ccccc1N1CCN(C(=O)c2cn(-c3ccccc3)nc2-c2cccnc2)CC1 | 10%
CS/C(=N\S(=O)(=O)c1cccs1)Nc1cccc(Cl)c1C | 61.5% (active)
COc1cccc(/C(O)=C/c2nc3ccc(C(=O)NCCc4cccc(C)c4)cc3[nH]c2=O)c1 | 9.81%
CC1CC1c1ccc(/C=C(\C#N)C(=O)Nc2cccc(Cl)c2Cl)o1 (centres undefined) | 22.5% (active)
CCCC(=O)Nc1ccc(-c2cnc(-c3ccc(NC(=O)CCC)cc3)nc2)cc1 | 13.5% (active)

Structure (SMILES) | activation
CS(=O)(=O)Nc1ccc(C2=NN(C(=O)CCCC(=O)O)C(c3cccs3)C2)cc1 (centres undefined) | 61.2% (active)
O=C(COC(=O)C1(c2ccccc2F)CCCC1)Nc1ncc(C(F)(F)F)cc1Cl | 4.8%
O=C(Cc1cccs1)N1CCN(S(=O)(=O)c2cc(Cl)ccc2Cl)CC1 | 13.5% (active)
N#Cc1cc(C(=O)c2ccccc2O)cn(-c2nccs2)c1=O | 45.5% (active)
Nc1ccc2nc3c(=O)n(C4CCCCC4)c(=O)[nH]c3nc2c1 | 16.6% (active)
Cc1cc(=O)c2c([nH]1)c(C)cc1[nH]c(C)c(C)c12 | 9.89%
CCN(CC)c1ccc(/C=C/C(=O)C2C(=O)C=C(C)OC2=O)cc1 (centres undefined) | 3.69%
Brc1ccc(-c2noc(-c3ccccn3)n2)o1 | 5.39%
CCCCCCNC(=O)C(C#N)c1nc2ccccc2nc1N1CCCC1 (centres undefined) | 5.18%
O=C(CCCN1C(=O)c2ccccc2C1=O)Nc1ccc(S(=O)(=O)N2CCCCC2)cc1 | 4.61%
CCOC(=O)/C(=C/C=C1\Sc2ccccc2N1CC)C(C)=O | 190% (active)
O=c1oc2c3c4c(cc2c(C(F)(F)F)c1CCN1CCOCC1)CCCN4CCC3 | 4.32%
COc1cccc(CC(NC(C)=O)C(=O)NC2CCN(c3nc(C)cc(C)c3C#N)CC2)c1OC (centres undefined) | 34% (active)
Cc1ccc(NC(=O)COC(=O)c2csc3c2CCC(C)C3)cc1S(=O)(=O)N1CCCCC1 (centres undefined) | 3.56%
Fc1ccc(OCc2nnc(SCCN3CCOCC3)o2)cc1 | 4.25%
O=C(NCc1ccc(OC(F)(F)F)cc1)c1cccc2c1C(=O)c1ccc(N3CCCCC3)cc1S2(=O)=O | 17.5% (active)
Cc1ccc2nc(/C(C#N)=C/c3ccc(-c4ccccc4C(=O)O)o3)[nH]c2c1 | 12.9% (active)
COc1ccc(-c2nc(/C=C3\C(C)=Nc4ccccc43)c(O)o2)cc1 | 12.1% (active)
Nc1ccc2cc3[nH]c4cc(N)ccc4c3nc2c1 | 13.7% (active)
COCCOC(=O)c1sc(=S)n(CCOC)c1N | 7.49%
COc1ccc(C2c3ccc(O)cc3Oc3ncn(Cc4ccccc4)c(=N)c32)cc1OC (centres undefined) | 2.66%
O=c1[nH][nH]c(C(F)(F)F)c1C=NCc1ccccc1Cl | 33.6% (active)
CCc1cc(C(=O)Nc2ccc(OC)nc2)sc1C | 4.99%
Fc1ccc(CNCc2ccc(Br)cc2)cc1 | 10.4%
